Experimental data taken from ChEMBL document CHEMBL1129493 (J Med Chem, 1996).
≈ marks a conversion by molar mass, not a printed value. Values belong to the compound of their own block, whether it stands above or below them.

Legend:
[1] = tested on: A549; experiment: Cytotoxic activity evaluated against A549 tumor cells; details: Homo sapiens
[2] = Relative concentration of compound in brain compared to concentration in plasma (0.4 ug/mL) at the time of tissue collection from mice; relative concentration; type: ADME, organism-based; details: mouse, read-out: Activity
[3] = tested on: Candida albicans; experiment: Minimum inhibitory concentration evaluated against Candida albicans; type: functional
[4] = Cytotoxic activity was evaluated against Daoy tumor cells; type: functional, cell-based; details: Homo sapiens
Summary of the method: (§1)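 Cytotoxicity was read by MTT dye reduction for suspension cultures or sulforhodamine B for monolayer cultures. For reversal of multidrug resistance, reserpine was added as reversing agent ([…] as printed).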

[5] = biological target: T1, Dihydrofolate reductase (Candida albicans, UniProt P22906); experiment: Inhibition of Dihydrofolate reductase enzyme from Candida albicans
T1 sequence (P22906 whole entry): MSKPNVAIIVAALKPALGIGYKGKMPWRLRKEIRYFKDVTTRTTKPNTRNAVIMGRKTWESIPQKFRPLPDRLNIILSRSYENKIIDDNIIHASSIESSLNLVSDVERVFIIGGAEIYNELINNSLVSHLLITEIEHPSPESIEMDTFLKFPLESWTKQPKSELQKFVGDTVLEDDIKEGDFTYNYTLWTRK

[6] = biological target: T2, Dihydrofolate reductase (Homo sapiens, UniProt P00374); experiment: Inhibition of human recombinant Dihydrofolate reductase enzyme
T2 sequence (P00374 whole entry): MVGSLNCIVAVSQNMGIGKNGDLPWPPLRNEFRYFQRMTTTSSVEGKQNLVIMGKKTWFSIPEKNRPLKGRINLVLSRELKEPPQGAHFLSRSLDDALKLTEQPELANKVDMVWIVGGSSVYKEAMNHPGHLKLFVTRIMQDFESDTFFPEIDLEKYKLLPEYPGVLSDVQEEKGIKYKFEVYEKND

[7] = tested on: HCT-8; experiment: Activity was evaluated against HCT-8 tumor cells; type: functional, cell-based; details: Homo sapiens; summary of the method: as §1
[8] = Cytotoxic activity was evaluated against L tumor cells; type: functional, cell-based; details: Mus musculus; summary of the method: as §1
[9] = tested on: Mus musculus; experiment: Effect on life span of mice with intracranially implanted P388 Leukemic cells; type: functional
Summary of the method: (§2)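 CDF-1 female mice (18–20 g, 5 or 8/group); P388 leukemia, maintained by in vivo serial passage, implanted intracranially at 1 × 10^5 cells. Treatment started 24 h later; test agents suspended in 0.5% carboxymethyl cellulose plus 1% Tween 80, given sc or ip qd × 10. Read-out was percent increase in life span versus controls.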

[10] = tested on: Mus musculus; experiment: Effect on life span of mice with intraperitoneally implanted P388 Leukemic cells; type: functional
Summary of the method: (§3)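 CDF-1 female mice (18–20 g, 5 or 8/group); P388 or P388/ADR cells implanted ip at 1 × 10^6 cells. Dosing began 24 h later; agents suspended in 0.5% carboxymethyl cellulose plus 1% Tween 80, given sc or ip qd × 10. Read-out was percent increase in life span.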

[11] = species: Mus musculus; experiment: Effect on Candida albicans nephritis and Meningitis in Immunosuppressed Mice kidney; type: functional
Summary of the method: (§4)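 Immunosuppressed CD-1 female mice (10/group) given cyclophosphamide ip, 160 and 40 mg/kg on days -4 and -1; C. albicans 5 × 10^4 cfu/mouse iv via lateral tail vein. Sc dosing of 20 or 50 mg/kg in sesame oil at 3, 7, 24, 30 h post-inoculation; sulfamethoxazole 200 mg/kg ip in D5W given 1 h before each dose. Kidney and brain cultured at 48 h; log cfu/g tissue.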

[12] = tested on: P388; experiment: Cytotoxic activity was evaluated against P388D1 tumor cells; type: functional, cell-based; details: Mus musculus; summary of the method: as §1
[13] = tested on: U-87 MG; experiment: Cytotoxic activity was evaluated against U87MG tumor cells; type: functional, cell-based, U-87MG ATCC; details: Homo sapiens; summary of the method: as §1
[14] = tested on: 143B; experiment: Cytotoxic Activity was evaluated against 143B (TK-) tumor cells; type: functional, cell-based; details: Homo sapiens; summary of the method: as §1
[15] = tested on: D54 cell line; experiment: Cytotoxic Activity was evaluated against D54 tumor cells; type: functional, cell-based; details: Homo sapiens; summary of the method: as §1
[16] = tested on: NCI-H460; experiment: Cytotoxic Activity was evaluated against H460 tumor cells; type: functional, cell-based; details: Homo sapiens; summary of the method: as §1
[17] = tested on: Mus musculus; experiment: Effect on life span of mice with intracranially implanted P388 Leukemic cells at 10 mg/kg by subcutaneous injection; type: functional; summary of the method: as §2
[18] = tested on: Mus musculus; experiment: Effect on life span of mice with intraperitoneally implanted P388 Leukemic cells at 10 mg/kg by subcutaneous injection; type: functional; summary of the method: as §3
[19] = tested on: Mus musculus; experiment: Effect on life span of mice with intraperitoneally implanted P388/ADR Leukemic cells at 10 mg/kg by subcutaneous injection; type: functional; summary of the method: as §3
[20] = species: Mus musculus; experiment: Effect on Pneumocystis carinii pneumonia in SCID mice in the presence of leucovorin; type: functional
Summary of the method: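 SCID mice (10-11/group) were dosed prophylactically once daily from day 1 postinfection, 42 doses. Test drug in D5W was given ip, then leucovorin 12 mg/kg sc 30 min later. Trimethoprim 50 mg/kg plus sulfamethoxazole 250 mg/kg was given orally, and controls received D5W ip and sc. Lung impression smears were taken 24 h after the last dose and stained by immunofluorescence. Infection was scored 0-4 semilogarithmically, reported as mean ± SEM and as infected/total mice.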

[21] = species: Mus musculus; experiment: Number of mice infected to that of total number of mice (2/11); type: functional, organism-based
[22] = species: Mus musculus; experiment: Effect on Candida albicans nephritis and Meningitis in Immunosuppressed Mice brain; type: functional; summary of the method: as §4
[23] = species: Mus musculus; experiment: Effect on Candida albicans nephritis and Meningitis in Immunosuppressed Mice brain in the presence of SMX; type: functional
Summary of the method: (§5)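 Immunosuppressed CD-1 female mice (10/group; cyclophosphamide 160 and 40 mg/kg ip on days -4 and -1) inoculated iv via lateral tail vein with 5 × 10^4 cfu C. albicans. Compound sc in 0.1 mL sesame oil (20 or 50 mg/kg) at 3, 7, 24, 30 h; sulfamethoxazole 200 mg/kg ip in D5W 1 h before each dose. Kidney and brain cultured at 48 h; log cfu/g tissue, duplicate or single experiments.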

[24] = species: Mus musculus; experiment: Effect on Candida albicans nephritis and Meningitis in Immunosuppressed Mice kidney in the presence of SMX; type: functional; summary of the method: as §5
[25] = tested on: U373 MG; experiment: Cytotoxic activity was evaluated against U373MG tumor cells; type: functional, cell-based, U-373MG ATCC; details: Homo sapiens; summary of the method: as §1
[26] = tested on: Vero; experiment: Cytotoxic Activity was evaluated against Vero tumor cells; type: functional, cell-based; details: Chlorocebus sabaeus; summary of the method: as §1
[27] = tested on: KB; experiment: Cytotoxic activity was evaluated against KBV-1 cells in presence of reserpine; type: functional, Homo sapiens; summary of the method: as §1
[28] = tested on: KB; experiment: Cytotoxic activity was evaluated against KBV-1 cells; type: functional, Homo sapiens; summary of the method: as §1
[29] = tested on: MCF7; experiment: Cytotoxic activity was evaluated against MCF-7/ADR cells; type: functional, Homo sapiens; summary of the method: as §1
[30] = tested on: MCF7; experiment: Cytotoxic activity was evaluated against MCF-7/ADR+Reserpine cells; type: functional, Homo sapiens; summary of the method: as §1
[31] = tested on: MCF7; experiment: Cytotoxic Activity was evaluated against MCF-7 cells; type: functional, Homo sapiens; summary of the method: as §1
[32] = tested on: KB 3-1; experiment: Cytotoxic activity was evaluated against KB3-1 cells; type: functional, Homo sapiens; summary of the method: as §1
[33] = tested on: Mus musculus; experiment: Effect on life span of mice with intraperitoneally implanted P388/ADR Leukemic cells; type: functional; summary of the method: as §3
[34] = tested on: P388; experiment: Cytotoxic activity was evaluated against P388D1/ADR cells; type: functional, Mus musculus; summary of the method: as §1
[35] = tested on: P388; experiment: Cytotoxic Activity was evaluated against P388D1 cells; type: functional, Mus musculus; summary of the method: as §1
[36] = tested on: P388; experiment: Cytotoxic activity was evaluated against P388/ADR + reserpine cells; type: functional, Mus musculus; summary of the method: as §1
[37] = Tissue distribution of the in rat lung relative to plasma concentration of 1 mg/kg; relative concentration
[38] = Tissue distribution of the in rat brain relative to plasma concentration of 1 mg/kg; relative concentration
[39] = tested on: MCF7; experiment: Cytotoxic activity was evaluated against MCF-7 cells; type: functional, Homo sapiens; summary of the method: as §1

- MIC [3]: 0.05 µg/mL (≈ 0.196 µM)
- Ki [5]: 0.12 nM
- Ki [6]: < 0.002 nM
- IC50 [7]: 3.3 nM
SMILES: CC(C)(C)c1cc2c(ccc3nc(N)nc(N)c32)[nH]1

- Kp [37]: 31
- Kp [38]: 6.5
SMILES: Cc1nc(N)nc(N)c1-c1ccc(Cl)c(Cl)c1 [METOPRINE]

- MIC [3]: 1.6 µg/mL (≈ 7.5 µM)
- Ki [5]: 25 nM
- Ki [6]: 0.23 nM
- IC50 [7]: 580 nM
SMILES: Cn1ccc2c3c(N)nc(N)nc3ccc21

- MIC [3]: 0.1 µg/mL (≈ 0.353 µM)
- Ki [5]: < 0.05 nM
- Ki [6]: 0.0001 nM
- IC50 [7]: 0.82 nM
SMILES: CCc1cc2c3c(N)nc(N)nc3ccc2n1C(C)CC (stereo not drawn)

- MIC [3]: 0.025 µg/mL (≈ 0.0882 µM)
- Ki [5]: 0.0071 nM
- Ki [6]: 0.0004 nM
- IC50 [7]: 2.1 nM
SMILES: CCC(C)(C)n1c(C)cc2c3c(N)nc(N)nc3ccc21

Further lines, the compound ahead of its results:

SMILES: CCC(CC)n1ccc2c3c(N)nc(N)nc3ccc21
- IC50 [1]: 10 nM
- Kp [2]: 10
- MIC [3]: 0.001 µg/mL (≈ 0.00371 µM)
- IC50 [4]: 80 nM
- Ki [5]: 0.22 nM
- Ki [6]: 0.0045 nM
- IC50 [7]: 6 nM
- IC50 [8]: 2.2 nM
- Increase in life-span [9]: 55%
- Increase in life-span [10]: 80%
- Log cfu/g of tissue [11]: 6
- IC50 [12]: 4.5 nM
- IC50 [13]: 8 nM

SMILES: CCCc1cc2c3c(N)nc(N)nc3ccc2n1C(CC)CC
- MIC [3]: > 0.1 µg/mL
- Ki [5]: < 0.11 nM
- Ki [6]: 0.0004 nM
- IC50 [7]: 4.4 nM

SMILES: CCC(CC)n1c(C)cc2c3c(N)nc(N)nc3ccc21
- IC50 [14]: 0.8 nM
- IC50 [1]: 0.4 nM
- Kp [2]: 10
- MIC [3]: 0.025 µg/mL (≈ 0.0882 µM)
- IC50 [4]: 2.3 nM
- IC50 [15]: 4.6 nM
- Ki [5]: 0.03 nM
- Ki [6]: 0.0003 nM
- IC50 [16]: 0.5 nM
- IC50 [7]: 0.74 nM
- IC50 [8]: 0.6 nM
- Increase in life-span [17]: 50%
- Increase in life-span [18]: 80%
- Increase in life-span [19]: 20%
- Infection score [20]: 0.18
- No. of mice infected /total [21]: Number of mice infected to that of total number of mice (2/[…])
- Log cfu/g of tissue [22]: 3.6
- Log cfu/g of tissue [23]: 3.4
- Log cfu/g of tissue [11]: 3.4
- Log cfu/g of tissue [24]: 2.5
- IC50 [12]: 0.12 nM
- IC50 [25]: 2.3 nM
- IC50 [13]: 2.1 nM
- IC50 [26]: 1 nM

SMILES: CC(C)c1cc2c(ccc3nc(N)nc(N)c32)[nH]1
- MIC [3]: 0.05 µg/mL (≈ 0.207 µM)
- Ki [5]: 0.16 nM
- Ki [6]: 0.01 nM

SMILES: COc1cccc2c1C(=O)c1c(O)c3c(c(O)c1C2=O)C[C@@](O)(C(=O)CO)C[C@@H]3O[C@H]1C[C@H](N)[C@H](O)[C@H](C)O1 [DOXORUBICIN]
- Relative IC50 [27]: 1.6
- Relative IC50 [28]: 61
- Relative IC50 [29]: 200
- Relative IC50 [30]: 1.5
- Relative IC50 [31]: 1
- Relative IC50 [32]: 1
- Increase in life-span [10]: 130%
- Increase in life-span [33]: 30%
- Relative IC50 [34]: 28 nM
- Relative IC50 [35]: 1
- Relative IC50 [36]: 3.7 nM

SMILES: Cc1cc(NS(=O)(=O)c2ccc(N)cc2)no1 [SULFAMETHOXAZOLE]
- Log cfu/g of tissue [22]: 4.7
- Log cfu/g of tissue [11]: 7.3

SMILES: Cc1cc2c3c(N)nc(N)nc3ccc2n1C(C)C
- MIC [3]: 0.025 µg/mL (≈ 0.0979 µM)
- Ki [5]: 0.22 nM
- Ki [6]: 0.0064 nM
- IC50 [7]: 7.4 nM

SMILES: CC[C@]1(O)C[C@@H]2CN(CCc3c([nH]c4ccccc34)[C@@](C(=O)OC)(c3cc4c(cc3OC)N(C)[C@H]3[C@@](O)(C(=O)OC)[C@H](OC(C)=O)[C@]5(CC)C=CCN6CC[C@]43[C@@H]65)C2)C1 [VINBLASTINE]
- Relative IC50 [27]: 1.3
- Relative IC50 [28]: 2000
- Relative IC50 [39]: 1
- Relative IC50 [29]: 17500
- Relative IC50 [30]: 0.5
- Relative IC50 [32]: 1
- Relative IC50 [34]: 19 nM
- Relative IC50 [35]: 1
- Relative IC50 [36]: 0.2 nM
